Experiments:
Human respirovirus 3 = assay: Antiviral activity against parainfluenza 3 virus in Vero cells assessed as reduction of virus plaque formation after 7 days; type: functional, organism-based; details: Human respirovirus 3, Vero, 168 h
[1] = tested on: Mammalian orthoreovirus 1; assay: Antiviral activity against reovirus1 virus in Vero cells assessed as reduction of virus plaque formation after 7 days; type: functional, organism-based; details: Mammalian orthoreovirus 1, Vero, 168 h
Sindbis virus = assay: Antiviral activity against sindbis virus in Vero cells assessed as reduction of virus plaque formation after 7 days; type: functional, organism-based; details: 168 h
Punta Toro virus = assay: Antiviral activity against Punta Toro virus in Vero cells assessed as reduction of virus plaque formation after 7 days; type: functional, organism-based; details: 168 h
Coxsackievirus B4 = assay: Antiviral activity against coxsackie B4 virus in HeLa cells assessed as reduction of virus plaque formation after 7 days; type: functional, organism-based; details: Enterovirus B, 168 h
Human betaherpesvirus 5 [2] = assay: Antiviral activity against human cytomegalovirus AD169 in HEL cells assessed as reduction of plaque formation after 7 days; type: functional, organism-based; details: Human betaherpesvirus 5, AD169, HEL, 168 h
Summary of the method: (§1)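 Confluent HEL fibroblasts infected with HCMV (Davis or AD-169) at 100 PFU per well; after 2 h adsorption, residual virus removed and medium with serial compound concentrations added (duplicate wells). Incubated 7 days; EC50 taken as concentration reducing plaque formation by 50%.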

Human betaherpesvirus 5 [3] = assay: Antiviral activity against human cytomegalovirus Davis in HEL cells assessed as reduction of plaque formation after 7days; type: functional, organism-based; details: Human betaherpesvirus 5, Davis, 168 h; summary of the method: as §1
Human alphaherpesvirus 3 [4] = assay: Antiviral activity against thymidine kinase expressing Varicella-Zoster virus OKA assessed as reduction of plaque formation; type: functional, organism-based; details: Human alphaherpesvirus 3, OKA
Human alphaherpesvirus 3 [5] = assay: Antiviral activity against thymidine kinase deficient Varicella-Zoster virus 07/1 assessed as reduction of plaque formation; type: functional, organism-based; details: Human alphaherpesvirus 3, 07/1
Summary of the method: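 Plaque reduction assay in HEL cells against TK+ (OKA) and TK- (07/1) VZV strains; virus input 100 PFU; EC50 as concentration giving 50% plaque reduction.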

[6] = Cytotoxicity against HEL cells assessed as cell morphology after 7 days; type: cell-based; details: human
Summary of the method: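 Uninfected confluent HEL cultures exposed to compounds; MCC recorded as lowest concentration producing a microscopically detectable alteration of normal cell morphology at day 7.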

[7] = Cytotoxicity against HEL cells assessed as cell growth after 7 days; type: cell-based; details: human
HEp-2 = assay: Growth inhibition of Hep2 cells after 72 hrs by MTT assay; type: functional, cell-based; details: Homo sapiens, HEp-2, 72 h
Summary of the method: (§2)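 Tumor lines grown as monolayers in DMEM with 10% FBS, 2 mM L-glutamine and penicillin. Freshly diluted compounds added, solvent tested at matching concentrations; after 72 h growth measured by MTT. IC50 obtained by linear regression of concentrations bracketing 50% growth; mean of three separate experiments.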

HeLa = assay: Growth inhibition of HeLa cells after 72 hrs by MTT assay; type: functional, cell-based; details: Homo sapiens; summary of the method: as §2
MIA PaCa-2 = assay: Growth inhibition of MiaPaCa2 cells after 72 hrs by MTT assay; type: functional, cell-based; details: Homo sapiens, MIA PaCa-2, 72 h; summary of the method: as §2
SW-620 = assay: Growth inhibition of SW620 cells after 72 hrs by MTT assay; type: functional, cell-based; details: Homo sapiens, SW-620, 72 h; summary of the method: as §2
MCF7 = assay: Growth inhibition of MCF7 cells after 72 hrs by MTT assay; type: functional, cell-based; details: Homo sapiens, MCF7, 72 h; summary of the method: as §2
L1210 = assay: Growth inhibition of mouse L1210 cells after 72 hrs by MTT assay; type: functional, cell-based; details: L1210, 72 h
[8] = Growth inhibition of human Molt4/C8 cells after 72 hrs by MTT assay; type: functional, cell-based; details: MOLT-4, 72 h
CCRF-CEM = assay: Growth inhibition of human CEM cells after 72 hrs by MTT assay; type: functional, cell-based

Row | SMILES | EC50 (Human respirovirus 3) [µM] | EC50 [1] [µM] | EC50 (Sindbis virus) [µM] | EC50 (Punta Toro virus) [µM] | EC50 (Coxsackievirus B4) [µM] | EC50 (Human betaherpesvirus 5 [2]) [µM] | EC50 (Human betaherpesvirus 5 [3]) [µM] | EC50 (Human alphaherpesvirus 3 [4]) [µM] | EC50 (Human alphaherpesvirus 3 [5]) [µM] | MCC at 168 h [6] [µM] | CC50 at 168 h [7] [µM] | IC50 (HEp-2) [µM] | IC50 (HeLa) [µM] | IC50 (MIA PaCa-2) [µM] | IC50 (SW-620) [µM] | IC50 (MCF7) [µM] | IC50 (L1210) [µM] | IC50 [8] [µM] | IC50 (CCRF-CEM) [µM]
1 | NC(=O)c1ncn([C@@H]2O[C@H](CO)[C@@H](O)[C@H]2O)n1 [RIBAVIRIN] | 150 | 250 | 50 | 150 | 150 |  |  |  |  |  |  |  |  |  |  |  |  |  | 
2 | COc1cc(CC(C)(O)Cc2ccccc2F)nc(OC)n1 (stereo unspecified) | > 130 | > 130 | > 130 | > 130 | > 200 | > 100 | > 100 | > 100 | > 100 | ≥ 100 | > 100 | > 200 | > 200 | > 200 | > 200 | > 200 | > 200 | 79 | 156
3 | COc1cc(CC(O)(c2ccc(F)cc2)c2ccc(F)cc2)nc(OC)n1 | > 40 | > 40 | > 40 | > 40 | > 40 | > 100 | > 100 | > 100 | > 100 | > 100 | > 100 | > 100 | > 100 | > 100 | > 100 | > 100 | ≥ 500 | > 500 | > 500
4 | COc1nc(C)c(-c2ccccc2)c(OC)n1 | > 40 | > 40 | > 40 | 40 | > 40 | > 20 | > 20 | > 20 | > 20 | 100 | 34 | > 100 | 90 | > 100 | > 100 | > 100 | 77 | 70 | 43
5 | Nc1nc2c(ncn2COC(CO)CO)c(=O)[nH]1 [GANCICLOVIR] |  |  |  |  |  | 4.8 | 1.3 |  |  | > 1580 | 172 |  |  |  |  |  |  |  | 
6 | COc1nc(OC)c(Br)c(C(Br)Br)n1 | 40 | > 40 | 40 | > 40 | > 40 | > 20 | > 20 | 8.8 | 10.5 | 100 | 1.7 | 2 | 1 | 2 | 0.4 | 6 | 8.8 | 8.5 | 7.1
7 | COc1cc(/C=C(/O)c2ccc(F)cc2)nc(OC)n1 | > 200 | > 200 | 200 | > 200 | 24 | > 100 | 38 | > 100 | > 20 | > 100 | > 100 | > 100 | > 100 | > 100 | ≥ 100 | ≥ 100 | > 200 | > 200 | 192
8 | COc1cc(CC(C)(O)CF)nc(OC)n1 (stereo unspecified) | > 200 | > 200 | > 200 | > 200 | > 200 | > 100 | > 100 | > 100 | > 100 | > 100 | > 100 | > 200 | > 200 | > 200 | > 200 | > 200 | > 200 | > 200 | > 200
9 | CC(O)(Cc1cc(O)nc(O)n1)C(F)(F)F (stereo unspecified) | > 200 | > 200 | > 200 | > 200 | > 200 | > 100 | > 100 | > 100 | > 100 | > 100 | > 100 | > 100 | > 100 | > 100 | > 100 | > 100 | > 500 | > 500 | > 500
10 | CC(O)(CF)Cc1cc(O)nc(O)n1 (stereo unspecified) | > 196 | > 196 | > 196 | > 196 | > 200 | > 100 | > 100 | > 100 | > 100 | > 100 | > 100 | > 200 | > 200 | > 200 | > 200 | > 200 | > 200 | > 200 | > 200
11 | Nc1ncnc2c1ncn2C[C@H](O)CO [(S)-DHPA] | > 250 | > 250 | > 250 | > 250 | > 250 |  |  |  |  |  |  |  |  |  |  |  |  |  | 
12 | Nc1nc2c(ncn2COCCO)c(=O)[nH]1 [ACYCLOVIR] |  |  |  |  |  |  |  |  |  | > 1780 | 649 |  |  |  |  |  |  |  | 
13 | O=c1[nH]c(=O)n([C@H]2C[C@H](O)[C@@H](CO)O2)cc1/C=C/Br [BRIVUDINE] | > 250 | > 250 | > 250 | > 250 | > 250 |  |  | 0.014 | 168 | ≥ 1200 | 408 |  |  |  |  |  |  |  | 
14 | Nc1ccn(C[C@@H](CO)OCP(=O)(O)O)c(=O)n1 [CIDOFOVIR] |  |  |  |  |  | 0.41 | 0.41 |  |  | ≥ 1270 | 51 |  |  |  |  |  |  |  | 

From ChEMBL document CHEMBL1145384, “Novel C-6 fluorinated acyclic side chain pyrimidine derivatives: synthesis, (1)H and (13)C NMR conformational studies, and antiviral and cytostatic evaluations” (J Med Chem, 2007)
